In ChEMBL document CHEMBL4043295, “Marbostat-100 Defines a New Class of Potent and Selective Antiinflammatory and Antirheumatic Histone Deacetylase 6 Inhibitors” (J Med Chem, 2018) one finds inhibition, Activity and Ki data, which are given here for one compound.

Active and inactive are the calls of the source. The rule behind the calls is not given here.

Series [1] deals with T1, Protein deacetylase HDAC6 (Homo sapiens) (UniProt Q9UBN7).
T1 sequence (whole entry): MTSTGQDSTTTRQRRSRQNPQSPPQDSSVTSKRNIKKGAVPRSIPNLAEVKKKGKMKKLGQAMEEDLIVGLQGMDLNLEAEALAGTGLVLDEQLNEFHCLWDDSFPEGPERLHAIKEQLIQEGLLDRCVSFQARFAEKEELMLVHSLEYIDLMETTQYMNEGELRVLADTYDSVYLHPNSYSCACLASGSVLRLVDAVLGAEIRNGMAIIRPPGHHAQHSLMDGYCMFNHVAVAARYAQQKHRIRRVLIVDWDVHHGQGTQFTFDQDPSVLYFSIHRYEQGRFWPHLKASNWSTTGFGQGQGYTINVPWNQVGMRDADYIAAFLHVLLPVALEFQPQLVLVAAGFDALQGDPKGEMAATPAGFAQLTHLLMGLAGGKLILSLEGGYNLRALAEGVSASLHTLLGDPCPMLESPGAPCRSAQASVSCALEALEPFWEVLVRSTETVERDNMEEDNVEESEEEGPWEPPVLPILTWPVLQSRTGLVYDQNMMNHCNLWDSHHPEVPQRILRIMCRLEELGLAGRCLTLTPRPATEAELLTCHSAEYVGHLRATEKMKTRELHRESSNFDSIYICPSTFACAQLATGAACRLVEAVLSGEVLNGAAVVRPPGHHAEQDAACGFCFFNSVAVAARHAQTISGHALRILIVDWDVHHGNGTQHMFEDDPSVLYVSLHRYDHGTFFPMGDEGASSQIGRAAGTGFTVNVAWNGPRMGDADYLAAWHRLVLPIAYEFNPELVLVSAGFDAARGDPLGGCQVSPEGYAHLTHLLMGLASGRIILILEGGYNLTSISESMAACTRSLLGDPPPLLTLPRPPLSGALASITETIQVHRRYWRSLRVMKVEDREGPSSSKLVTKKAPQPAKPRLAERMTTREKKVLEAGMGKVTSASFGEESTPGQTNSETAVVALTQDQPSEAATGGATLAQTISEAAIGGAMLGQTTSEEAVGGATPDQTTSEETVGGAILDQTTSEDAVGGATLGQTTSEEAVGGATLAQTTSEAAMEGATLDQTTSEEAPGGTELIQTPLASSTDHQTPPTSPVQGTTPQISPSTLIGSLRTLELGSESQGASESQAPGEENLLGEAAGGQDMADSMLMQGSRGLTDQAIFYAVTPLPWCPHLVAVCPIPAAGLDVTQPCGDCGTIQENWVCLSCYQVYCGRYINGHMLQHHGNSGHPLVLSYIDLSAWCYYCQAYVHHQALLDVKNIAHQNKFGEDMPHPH
The note with it: 5 to 1000 nM.

In the next series the test system is MV4-11. Kind of series: Cell cycle arrest in human MV4-11 cells at 50 nM to 1 uM after 24 hrs by propidium iodide staining-based flow cytometric method. In kind it is functional. The gist of the method:
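Cells were stained with propidium iodide and analysed by flow cytometry for cell-cycle distribution and the subG1 fraction (fragmented DNA). Representative of at least two independent experiments.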
In general terms: In flow cytometry, cells or beads pass a laser one at a time.

The target in series [2] is T2, Polyamine deacetylase HDAC10 (Homo sapiens, UniProt Q969S8).
T2 sequence (Q969S8 whole entry): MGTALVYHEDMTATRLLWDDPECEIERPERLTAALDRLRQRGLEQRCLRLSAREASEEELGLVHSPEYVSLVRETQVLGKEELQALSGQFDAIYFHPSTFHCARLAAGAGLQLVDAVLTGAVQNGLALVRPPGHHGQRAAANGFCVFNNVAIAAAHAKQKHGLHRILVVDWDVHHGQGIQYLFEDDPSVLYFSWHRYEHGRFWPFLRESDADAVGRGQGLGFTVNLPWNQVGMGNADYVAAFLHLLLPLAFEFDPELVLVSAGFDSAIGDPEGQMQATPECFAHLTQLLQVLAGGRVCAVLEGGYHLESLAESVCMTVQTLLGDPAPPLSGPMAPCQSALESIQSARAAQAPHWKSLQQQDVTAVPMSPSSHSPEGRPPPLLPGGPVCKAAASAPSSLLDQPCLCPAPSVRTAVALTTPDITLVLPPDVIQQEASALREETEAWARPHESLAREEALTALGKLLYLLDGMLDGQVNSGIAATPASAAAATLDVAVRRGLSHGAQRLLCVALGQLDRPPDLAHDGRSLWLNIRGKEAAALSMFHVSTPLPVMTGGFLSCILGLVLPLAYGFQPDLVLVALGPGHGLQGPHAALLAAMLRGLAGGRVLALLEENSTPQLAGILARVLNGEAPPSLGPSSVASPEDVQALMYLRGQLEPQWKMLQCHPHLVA
Kind of series: Inhibition of recombinant human HDAC10 expressed in baculovirus-infected insect cells using fluorogenic peptide RHKKAc as substrate by fluorimeter.

The target in series [3] is Histone deacetylase 3/Nuclear receptor corepressor 2 (HDAC3/NCoR2) (Homo sapiens, UniProt O15379). Kind of series: biochemical. In kind it is cell-based.
Series [4] concerns Mus musculus. The experiment in a line: In vivo inhibition of HDAC6 in DBA/1J mouse assessed as induction of tubulin acetylation in kidney at 0.6 mg […] by Western blot method. It is filed as functional, organism-based. An outline of the steps:
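Male DBA/1J mice received 0.6 mg inhibitor; organs were collected 2.5 h later and stored at −80 °C. Liver and kidney lysates were immunoblotted for acetylated tubulin and compared with untreated controls. Representative of at least two experiments.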
In general terms: In western blotting, separated proteins are transferred to a membrane and probed.

The test system of series [5] is Mus musculus. Kind of series: Toxicity in DBA/1J mouse collagen-induced arthritis model assessed as effect on hemoglobin concentration at 30 mg/kg, ip administered every morning for 12 to 14 days measured post last dose relative to vehicle-treated control. In kind it is organism-based. To be noted: in vivo.
The next series has as its target Histone deacetylase 4 (Homo sapiens, UniProt P56524). The experiment in a line: Inhibition of recombinant human C-terminal GST-tagged HDAC4 expressed in baculovirus-infected insect cells using Boc-Lys(TFA)-AMC as substrate by fluorimeter.
Series [6] relates to Mus musculus. Kind of series: Antiarthritic activity in DBA/1J mouse collagen-induced arthritis model assessed as decrease in sign of synovial inflammation at 30 mg/kg, ip administered every morning for 12 to 14 days. In kind it is functional, organism-based. The gist of the method:
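Collagen type II-induced arthritis in mice, treated at 30 mg/kg versus vehicle. Arthritic paws were assessed histologically for synovial inflammation, cellular invasion, cartilage degradation and bone erosion.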

The target in another series is Histone deacetylase 2 (Homo sapiens, UniProt Q92769). The experiment in a line: Inhibition of full length recombinant human C-terminal GST-tagged HDAC2 expressed in baculovirus-infected insect cells using RHKK(Ac)AMC as substrate after 60 mins by fluorimeter.
Series [7] concerns Mus musculus. Kind of series: Antiarthritic activity in DBA/1J mouse collagen-induced arthritis model assessed as decrease in clinical scores at 30 mg/kg, ip administered every morning for 12 to 14 days measured during compound dosing relative to vehicle-treated control. In kind it is functional. Set-up: scale not given: the % may be the effect or the level left. An outline of the steps: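 Collagen type II-induced arthritis in mice, treated at 30 mg/kg versus vehicle. Clinical arthritis score and paw swelling were followed over time from the start of treatment until the end of the experiment.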

Series [8] concerns the target T1, Protein deacetylase HDAC6 (Homo sapiens). To be noted: 5 to 1000 nM. The source holds these as a separate data set.

Chain of Histone deacetylase 4 (P56524 whole entry): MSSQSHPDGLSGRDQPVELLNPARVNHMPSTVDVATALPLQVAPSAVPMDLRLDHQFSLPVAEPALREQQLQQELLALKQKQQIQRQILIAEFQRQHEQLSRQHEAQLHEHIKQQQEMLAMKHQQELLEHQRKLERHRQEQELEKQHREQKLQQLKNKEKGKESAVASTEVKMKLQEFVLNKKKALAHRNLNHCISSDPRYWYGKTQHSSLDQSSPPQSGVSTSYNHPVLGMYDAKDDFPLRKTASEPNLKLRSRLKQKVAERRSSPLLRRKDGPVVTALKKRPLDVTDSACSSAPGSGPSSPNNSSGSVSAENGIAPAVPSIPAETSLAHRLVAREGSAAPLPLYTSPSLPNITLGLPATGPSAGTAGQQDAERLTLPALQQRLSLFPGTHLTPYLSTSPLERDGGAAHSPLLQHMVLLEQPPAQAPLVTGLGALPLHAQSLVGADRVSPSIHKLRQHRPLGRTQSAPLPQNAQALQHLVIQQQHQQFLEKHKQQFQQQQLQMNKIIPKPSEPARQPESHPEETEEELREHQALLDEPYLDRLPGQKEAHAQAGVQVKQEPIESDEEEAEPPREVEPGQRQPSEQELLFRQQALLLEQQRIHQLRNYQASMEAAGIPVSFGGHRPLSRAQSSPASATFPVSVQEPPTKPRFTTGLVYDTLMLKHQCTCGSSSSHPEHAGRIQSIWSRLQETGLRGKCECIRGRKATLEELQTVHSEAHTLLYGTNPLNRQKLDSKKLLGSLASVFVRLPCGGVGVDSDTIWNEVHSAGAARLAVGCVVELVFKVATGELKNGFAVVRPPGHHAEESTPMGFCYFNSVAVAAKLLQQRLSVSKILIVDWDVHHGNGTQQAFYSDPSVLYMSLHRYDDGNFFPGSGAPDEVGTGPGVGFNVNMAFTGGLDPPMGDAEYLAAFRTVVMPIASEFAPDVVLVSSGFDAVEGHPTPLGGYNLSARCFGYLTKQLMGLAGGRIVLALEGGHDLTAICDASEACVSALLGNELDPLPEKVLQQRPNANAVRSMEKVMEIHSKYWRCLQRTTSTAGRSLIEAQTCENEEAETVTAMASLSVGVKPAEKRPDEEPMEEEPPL
Chain of Histone deacetylase 2 (Q92769 whole entry): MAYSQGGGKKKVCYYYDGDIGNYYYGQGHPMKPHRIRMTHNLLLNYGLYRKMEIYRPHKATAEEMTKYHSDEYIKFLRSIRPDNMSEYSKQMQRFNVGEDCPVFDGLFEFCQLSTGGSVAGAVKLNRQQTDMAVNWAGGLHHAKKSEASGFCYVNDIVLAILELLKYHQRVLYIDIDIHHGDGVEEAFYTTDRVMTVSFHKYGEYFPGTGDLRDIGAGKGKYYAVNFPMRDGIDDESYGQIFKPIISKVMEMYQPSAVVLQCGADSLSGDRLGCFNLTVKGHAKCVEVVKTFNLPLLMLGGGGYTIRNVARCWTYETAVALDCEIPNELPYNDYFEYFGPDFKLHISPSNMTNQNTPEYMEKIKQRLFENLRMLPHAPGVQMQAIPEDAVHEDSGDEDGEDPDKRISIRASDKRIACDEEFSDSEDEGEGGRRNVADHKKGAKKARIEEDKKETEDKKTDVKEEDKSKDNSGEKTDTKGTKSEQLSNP
Chain of Histone deacetylase 3/Nuclear receptor corepressor 2 (HDAC3/NCoR2) (O15379 whole entry): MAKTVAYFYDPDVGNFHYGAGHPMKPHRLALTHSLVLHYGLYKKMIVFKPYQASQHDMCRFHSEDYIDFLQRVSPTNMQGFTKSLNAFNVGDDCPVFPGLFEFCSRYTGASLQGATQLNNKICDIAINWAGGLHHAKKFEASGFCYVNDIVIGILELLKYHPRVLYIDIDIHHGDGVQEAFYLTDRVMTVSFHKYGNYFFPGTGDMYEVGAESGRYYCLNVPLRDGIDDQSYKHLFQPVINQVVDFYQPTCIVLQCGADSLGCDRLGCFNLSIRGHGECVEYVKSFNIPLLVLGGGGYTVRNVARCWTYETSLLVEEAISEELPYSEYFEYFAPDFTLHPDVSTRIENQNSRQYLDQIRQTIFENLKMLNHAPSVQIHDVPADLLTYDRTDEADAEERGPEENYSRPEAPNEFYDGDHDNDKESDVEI
Chain of Histone deacetylase 3/Nuclear receptor corepressor 2 (HDAC3/NCoR2) (Q9Y618 whole entry, further chain): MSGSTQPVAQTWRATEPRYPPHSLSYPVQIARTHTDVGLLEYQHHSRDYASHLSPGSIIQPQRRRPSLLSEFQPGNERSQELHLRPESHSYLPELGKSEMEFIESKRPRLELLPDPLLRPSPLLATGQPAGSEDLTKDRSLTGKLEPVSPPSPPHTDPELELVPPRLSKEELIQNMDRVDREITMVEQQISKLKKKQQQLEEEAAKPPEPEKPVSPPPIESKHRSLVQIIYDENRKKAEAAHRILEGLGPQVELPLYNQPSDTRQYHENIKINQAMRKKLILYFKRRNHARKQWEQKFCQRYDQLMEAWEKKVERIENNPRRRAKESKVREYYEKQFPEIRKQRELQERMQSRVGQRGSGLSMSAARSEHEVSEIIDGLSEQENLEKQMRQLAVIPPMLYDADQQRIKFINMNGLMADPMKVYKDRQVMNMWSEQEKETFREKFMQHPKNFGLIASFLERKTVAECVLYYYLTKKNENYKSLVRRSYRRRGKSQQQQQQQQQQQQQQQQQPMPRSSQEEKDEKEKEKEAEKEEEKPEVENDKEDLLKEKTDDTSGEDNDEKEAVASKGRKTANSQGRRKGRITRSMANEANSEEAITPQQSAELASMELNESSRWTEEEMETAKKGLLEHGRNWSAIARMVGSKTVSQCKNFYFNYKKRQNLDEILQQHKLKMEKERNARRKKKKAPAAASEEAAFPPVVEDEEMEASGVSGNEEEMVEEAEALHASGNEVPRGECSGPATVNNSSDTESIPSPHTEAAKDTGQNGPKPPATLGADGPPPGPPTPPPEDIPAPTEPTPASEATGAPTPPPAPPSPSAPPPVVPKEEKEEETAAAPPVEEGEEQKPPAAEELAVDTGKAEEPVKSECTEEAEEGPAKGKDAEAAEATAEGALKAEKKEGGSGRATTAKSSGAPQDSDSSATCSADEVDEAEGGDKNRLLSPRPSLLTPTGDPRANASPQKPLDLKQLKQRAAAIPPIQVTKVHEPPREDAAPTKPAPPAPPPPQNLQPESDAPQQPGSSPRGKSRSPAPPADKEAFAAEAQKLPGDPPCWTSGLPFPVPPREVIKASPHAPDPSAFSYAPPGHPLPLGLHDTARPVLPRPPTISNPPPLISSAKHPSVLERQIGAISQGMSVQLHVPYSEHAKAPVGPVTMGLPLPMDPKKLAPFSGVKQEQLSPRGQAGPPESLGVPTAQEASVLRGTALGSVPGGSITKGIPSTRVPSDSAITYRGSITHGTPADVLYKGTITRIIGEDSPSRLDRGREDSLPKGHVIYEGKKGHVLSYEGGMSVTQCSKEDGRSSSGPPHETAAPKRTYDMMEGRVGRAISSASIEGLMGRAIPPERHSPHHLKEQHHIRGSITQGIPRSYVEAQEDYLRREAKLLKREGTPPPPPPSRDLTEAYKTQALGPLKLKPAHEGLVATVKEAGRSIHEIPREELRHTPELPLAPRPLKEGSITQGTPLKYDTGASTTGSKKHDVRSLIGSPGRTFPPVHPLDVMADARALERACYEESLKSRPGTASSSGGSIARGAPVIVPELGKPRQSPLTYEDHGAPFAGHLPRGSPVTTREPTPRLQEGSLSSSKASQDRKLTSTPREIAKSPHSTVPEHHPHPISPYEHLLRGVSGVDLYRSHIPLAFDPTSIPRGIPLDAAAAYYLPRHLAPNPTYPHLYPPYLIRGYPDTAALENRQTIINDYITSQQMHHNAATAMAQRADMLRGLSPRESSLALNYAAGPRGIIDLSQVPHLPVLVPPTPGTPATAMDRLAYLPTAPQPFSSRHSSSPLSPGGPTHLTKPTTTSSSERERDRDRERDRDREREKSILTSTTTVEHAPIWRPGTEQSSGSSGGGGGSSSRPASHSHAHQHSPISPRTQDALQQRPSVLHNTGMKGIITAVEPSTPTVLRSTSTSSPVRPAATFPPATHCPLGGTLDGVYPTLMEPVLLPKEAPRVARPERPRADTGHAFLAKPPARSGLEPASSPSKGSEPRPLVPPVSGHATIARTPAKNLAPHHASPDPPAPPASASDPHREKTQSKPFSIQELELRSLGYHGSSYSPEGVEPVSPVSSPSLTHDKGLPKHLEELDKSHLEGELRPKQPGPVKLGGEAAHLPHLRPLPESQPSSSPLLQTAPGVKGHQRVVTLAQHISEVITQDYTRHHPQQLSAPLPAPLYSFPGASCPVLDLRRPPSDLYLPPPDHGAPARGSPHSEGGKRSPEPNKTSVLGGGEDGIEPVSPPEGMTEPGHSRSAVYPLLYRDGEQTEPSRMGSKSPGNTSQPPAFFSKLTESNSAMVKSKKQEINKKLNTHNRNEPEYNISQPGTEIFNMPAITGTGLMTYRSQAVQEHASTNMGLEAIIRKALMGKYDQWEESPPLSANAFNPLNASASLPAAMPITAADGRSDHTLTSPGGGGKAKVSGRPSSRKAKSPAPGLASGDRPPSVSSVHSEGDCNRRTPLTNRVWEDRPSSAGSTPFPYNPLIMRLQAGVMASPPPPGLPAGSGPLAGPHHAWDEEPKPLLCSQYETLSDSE

A word on the Ki: it is the dissociation constant of the complex between target and ligand, obtained from inhibition or displacement. Take `CN1C(=O)C2CN(Cc3c2c2ccccc2n3Cc2ccc(C(=O)NO)cc2)C1=O` (stereo unspecified): the inhibition result (in series [1]; in the series on Mus musculus [4]; in series [8]) was “Active” each time. The outcome with MV4-11 was inactive. Besides, the inhibition constant (Ki) in series [2] was determined as 452 nM; in series [3], 306 nM; on Histone deacetylase 4, 1820 nM; on Histone deacetylase 2 it was 774 nM. Further, the values for the Activity result in the series on Mus musculus [5] and in the series on Mus musculus [7] were “Non-Toxic” and 25%, respectively. In addition, in the series on Mus musculus [6], the result was Active.
